Screening data from PubChem BioAssay.
Compounds with a hit are over-represented: about 3.1% of the library has one in this group of screens.
FGF22 binding – binders of human FGF22 protein, primary screen, FGF22 synaptogenesis inhibitor project, biophysical, thermal shift, single point | Fibroblast growth factor 22 (Homo sapiens), Q9HCT0 | recombinant FGF22 thermal shift, SYPRO orange fluorescence; percent of sucrose octasulfate shift, DMSO zero | activity (Tm shift, normalised), % at 9.99 µM | 340,000 compounds, 1.5% hits | AID 651658, 2012;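 active means mean Tm shift, scaled 0 neutral to 100 positive control, at about 1.3% or above, every replicate too, limit read from the data; inconclusive means no clear call, values can overlap the other calls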
Target sequence (Q9HCT0 whole entry, looked up): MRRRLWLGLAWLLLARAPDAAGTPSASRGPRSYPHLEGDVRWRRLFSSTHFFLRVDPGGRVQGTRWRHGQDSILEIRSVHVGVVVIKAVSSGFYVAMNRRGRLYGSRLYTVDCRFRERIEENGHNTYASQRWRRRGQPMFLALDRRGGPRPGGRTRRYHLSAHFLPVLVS
PGC1a acetyl inh – inhibitors of PGC1a acetylation signal, primary screen, cell-based, U2OS, AlphaScreen, inhibitor mode | AlphaScreen anti-acetyl-lysine; with virally co-expressed GCN5 acetyltransferase | inhibition, % at 15.6 µM | 350,000 compounds, 0.17% hits | AID 651687, 2012;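 active means every replicate shows inhibition of at least 40%; inconclusive means mean inhibition at least 40% but some replicate below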
EWS-Fli inh – EWS/Fli-driven NR0B1 reporter inhibitors, primary screen, A673 cells, NR0B1 luciferase, luminescence, MLPCN library | viability-normalised | inhibition, % at 12.6 µM | 350,000 compounds, 0.67% hits | AID 651661, 2012;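 active means mean inhibition of at least 50% after viability correction, with every replicate also passing that limit; inconclusive means mean reaches 50% but only one of two replicates passes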;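 further: firefly luciferase signal divided by Alamar Blue viability fluorescence both relative to DMSO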
Env fusion inh – inhibitors of HIV-1 Env-driven cell-cell fusion, primary screen, HeLa-JRFL effector, CEM21 target cells, luciferase | 360,000 compounds, 1.1% hits | inhibition, % at 12.3 µM;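 active means mean replicate inhibition score of at least 50 and every replicate individually at or above 50; inconclusive means only one of the two criteria met; inactive means mean below 50 and not all replicates reaching 50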
FN deposit inh – inhibitors of fibronectin matrix deposition, primary screen, AH1F cells, Alexa488-fibronectin fluorescence, plate reader; 350,000 compounds, 0.086% hits; inhibition, % at 12.6 µM; AH1F fibroblasts, overnight;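 active means mean inhibition across replicates of 30% or more, regardless of how many single replicates reach that level; inconclusive means mean under 30% yet at least half of replicates reach 30%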
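Material: AH1F fibroblasts assembling fluorescent fibronectin matrix; amount: 10000 AH1F cells/well; medium: DMEM, 2% serum; reagent: Alexa488-fibronectin, 24 nM final in well; dosing: single compound dose, delivered by pin transfer; incubation: 1 h adhesion, overnight exposure; detection: fluorescence after three HBSS washes, excitation 485 nm, emission 525 nm; measure: fibronectin deposition inhibition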
PAX8 inh HTS – inhibitors of PAX8-driven TPO luciferase reporter, primary screen, RMG-I cells, single concentration; SteadyGlo, 24 h; inhibition, % at 12.6 µM; 360,000 compounds, 1.2% hits; AID 652154, 2013;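 active means mean replicate inhibition at least 60% with every replicate also reaching 60%; inconclusive means only one of the two criteria is met; inactive means mean below 60% and not all replicates reaching 60%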;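 further: luciferase light reporting Pax8 driven TPO promoter activity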
Large screens that a line does not name were inactive; ! = a repeat was not active.

CCN(C1CCCCC1)S(=O)(=O)c1ccc(S(=O)(=O)N(CC(=O)Nc2ccccc2)C2CC2)cc1	Env fusion inh 74.8 (no result: FGF22 binding, EWS-Fli inh, FN deposit inh, PAX8 inh HTS)
COc1cc(C(=S)N2CCOCC2)ccc1OC(=O)/C=C/c1ccco1	FGF22 binding 43.1 (no result: PGC1a acetyl inh, FN deposit inh)
CCCc1cn(CC[C@H]2CC[C@@H](NC(=O)Nc3ccc4c(c3)OCO4)[C@H](CO)O2)nn1	none (no result: FN deposit inh)
CC(=O)N[C@H]1CC[C@@H](CCNC(=O)C2CCCCC2)O[C@@H]1CO	none (no result: FGF22 binding, PGC1a acetyl inh, Env fusion inh, FN deposit inh, PAX8 inh HTS)
COc1cccc(-c2ccc(C3[C@H]4CNC[C@@H]3N4Cc3ccc(F)cc3)cc2)c1 (stereo partly specified)	EWS-Fli inh 62.8! (no result: FGF22 binding, Env fusion inh)
CC(Oc1ccccc1)C(=O)NNC(=O)c1ccccn1 (stereo unspecified)	PAX8 inh HTS 75 (no result: Env fusion inh)
COc1ccc(C(C)(O)c2nc(-c3ccccc3C)cs2)cc1 (stereo unspecified)	EWS-Fli inh 59.7
CC(C)NC(=O)N(C)C[C@H]1OCCCC[C@@H](C)Oc2ccc(NC(=O)CCCN(C)C)cc2C(=O)N([C@@H](C)CO)C[C@H]1C	none (no result: EWS-Fli inh, FN deposit inh)
C[C@H](CO)N1C[C@H](C)[C@@H](CN(C)C(=O)Nc2ccc3c(c2)OCO3)Oc2c(NS(=O)(=O)c3cccs3)cccc2C1=O	none (no result: Env fusion inh, FN deposit inh, PAX8 inh HTS)
COc1ccc(S(=O)(=O)Nc2ccccc2C(=O)Nc2nc(-c3ccc(F)cc3)cs2)cc1OC	Env fusion inh 65.8 (no result: FGF22 binding, PGC1a acetyl inh, EWS-Fli inh, PAX8 inh HTS)
OC[C@@H]1CN(Cc2ccc(-c3ccccc3)cc2)C[C@H](n2cnc3c(NCc4ccc(F)cc4)ncnc32)O1	PAX8 inh HTS 84.3 (no result: PGC1a acetyl inh)
COc1ccc(CCN2C(=O)C=CC2=O)cc1OC	PAX8 inh HTS 95
C/C(=N\NC(=O)c1cccc(F)c1)c1cccc(NC(=O)c2ccc(F)cc2)c1	FGF22 binding 43 (no result: PGC1a acetyl inh)
COc1ccc(S(=O)(=O)Nc2ccc3c(c2)C(=O)N([C@@H](C)CO)C[C@H](C)[C@@H](CN(C)Cc2ccc(C(F)(F)F)cc2)OCCCC[C@H](C)O3)cc1	PAX8 inh HTS 106.0
COc1cccc(CN2CCC2(C)C(=O)Nc2cccc(Oc3ccccc3)c2)c1OC (stereo unspecified)	Env fusion inh 86
O=C(NCC1CC1)Nc1ccccc1F	PGC1a acetyl inh 82.8
O=C(NN=Cc1ccccc1OC(F)F)c1cccc(S(=O)(=O)N2CCCC2)c1	none (no result: PAX8 inh HTS)
COc1cc(C(=O)NC2CCN(C)CC2)ccc1Nc1ncc2c(n1)N(Cc1ccccc1)CCC(=O)N2C	EWS-Fli inh 54.9 (no result: PGC1a acetyl inh)
O=C(C[C@H]1CC[C@H]2[C@@H](COC[C@@H](O)CN2S(=O)(=O)c2ccc(F)cc2)O1)NCc1ccncn1	none (no result: Env fusion inh)
Cc1ccc(S(=O)(=O)N(C)C[C@@H]2Oc3ccc(NC(=O)Nc4ccc(F)cc4)cc3CC(=O)N([C@H](C)CO)C[C@@H]2C)cc1	EWS-Fli inh 63 (no result: FN deposit inh)
CC=Cc1ccc2n(c1=O)C[C@@H]1[C@@H](CO)[C@H](C(=O)NCc3ccccc3F)N(CC)[C@H]21 (mixture of isomers)	none (no result: PGC1a acetyl inh, Env fusion inh, FN deposit inh, PAX8 inh HTS)
Cc1ccc(C(=O)Nc2cc3ccccc3oc2=O)cc1	EWS-Fli inh 79 (no result: FN deposit inh)
C[C@H]1CCCCO[C@@H](CN(C)Cc2ccc(C(F)(F)F)cc2)[C@@H](C)CN([C@@H](C)CO)C(=O)c2cc(NC(=O)CCC(F)(F)F)ccc2O1	none (no result: FN deposit inh)
Cc1cccc(C(=O)OCC(=O)NCc2cccs2)c1	none
CCOc1ccc(NC(=O)c2sc(NC(C)=O)c(C(=O)OC)c2C)cc1	FGF22 binding 43.0 (no result: PGC1a acetyl inh)
O=C1CCCC2=C1C(c1ccc(Cl)cc1)C1C(=O)c3ccccc3C1=N2 (stereo unspecified)	Env fusion inh 59.5 (no result: FGF22 binding, EWS-Fli inh, PAX8 inh HTS)
CC(C)CSc1nc2ccccc2n1CC(=O)O	FGF22 binding 43.4
C[C@@H]1CCCCO[C@@H](CN(C)Cc2ccc(Cl)c(Cl)c2)[C@H](C)CN([C@@H](C)CO)C(=O)c2cc(NS(=O)(=O)c3cccs3)ccc2O1	PAX8 inh HTS 71.2
COc1cccc(-c2ccc3c(c2)[C@H]2[C@H](CCN2S(=O)(=O)c2ccccc2C)[C@H](CO)N3C)c1	none (no result: Env fusion inh)
CC(C)[C@@H](C)NC(=O)N(C)C[C@@H]1OCc2ccccc2-c2ccccc2C(=O)N([C@H](C)CO)C[C@H]1C	none
Cc1cc(Br)c(OCc2ccc(C(=O)N/N=C/c3ccc[nH]3)cc2)c(Br)c1	PGC1a acetyl inh 87, EWS-Fli inh 58, Env fusion inh 91, PAX8 inh HTS 95
CCCNC(=O)N1C[C@@H](O)COC[C@H]2O[C@H](CC(=O)NCc3ccncn3)CC[C@@H]21	none
O=C(c1ccc(F)cc1)N1C[C@@H]2N[C@H](C1)C2c1ccc(-c2ccccc2F)cc1 (stereo partly specified)	none (no result: Env fusion inh)
